Bounds are passed on as bounds.

One data set concerns MV4-11. Briefly: Antiproliferative activity against human MV4-11 cells harboring FLT3 […] mutant assessed as cell viability after 48 hrs by Cell titer Glo assay. The format is functional. To be noted: MV4-11, 48 h. On the technique in general: ATP-based viability assays read luminescence as a measure of living cells.
Data set [1] in a line: Antiproliferative activity against mouse BA/F3 cells harboring JAK2 V617F mutation assessed as cell viability after 48 hrs by Cell titer Glo assay. The format is functional. To be noted: BaF3, 48 h.
The target of data set [2] is Non-receptor tyrosine-protein kinase TYK2 (Homo sapiens, UniProt P29597). Briefly: Inhibition of recombinant TYK2.
The target of data set [3] is T1, Tyrosine-protein kinase JAK3 (Homo sapiens, UniProt P52333).
T1 sequence (P52333 whole entry): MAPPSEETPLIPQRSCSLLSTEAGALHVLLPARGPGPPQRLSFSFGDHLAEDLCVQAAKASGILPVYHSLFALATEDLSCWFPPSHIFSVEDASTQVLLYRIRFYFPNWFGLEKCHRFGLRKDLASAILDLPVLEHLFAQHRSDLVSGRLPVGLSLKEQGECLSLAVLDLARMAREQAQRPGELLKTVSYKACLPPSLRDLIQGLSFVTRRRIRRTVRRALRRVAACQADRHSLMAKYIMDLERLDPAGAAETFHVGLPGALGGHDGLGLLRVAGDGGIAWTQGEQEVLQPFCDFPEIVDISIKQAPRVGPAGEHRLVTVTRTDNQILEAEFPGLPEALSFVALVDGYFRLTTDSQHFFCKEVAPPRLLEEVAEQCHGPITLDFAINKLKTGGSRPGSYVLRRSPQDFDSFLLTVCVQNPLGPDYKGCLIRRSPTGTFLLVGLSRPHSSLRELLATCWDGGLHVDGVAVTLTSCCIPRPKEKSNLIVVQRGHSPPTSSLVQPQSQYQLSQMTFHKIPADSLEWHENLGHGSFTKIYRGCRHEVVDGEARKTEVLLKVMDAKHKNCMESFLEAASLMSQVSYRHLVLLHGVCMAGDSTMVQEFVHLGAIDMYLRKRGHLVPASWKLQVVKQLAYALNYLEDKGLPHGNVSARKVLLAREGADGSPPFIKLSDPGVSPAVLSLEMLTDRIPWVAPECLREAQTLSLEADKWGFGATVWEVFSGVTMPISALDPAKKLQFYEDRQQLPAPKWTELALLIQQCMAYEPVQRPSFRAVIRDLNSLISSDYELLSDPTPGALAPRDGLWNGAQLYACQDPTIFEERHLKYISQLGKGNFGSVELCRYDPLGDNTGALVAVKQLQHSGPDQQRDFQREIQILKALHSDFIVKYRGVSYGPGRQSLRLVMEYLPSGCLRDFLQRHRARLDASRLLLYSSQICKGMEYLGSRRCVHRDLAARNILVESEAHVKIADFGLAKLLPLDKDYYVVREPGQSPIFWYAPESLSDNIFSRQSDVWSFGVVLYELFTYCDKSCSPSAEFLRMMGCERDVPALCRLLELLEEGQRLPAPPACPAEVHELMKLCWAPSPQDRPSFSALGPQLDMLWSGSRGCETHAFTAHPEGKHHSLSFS
The experiment in a line: Inhibition of recombinant JAK3 using Poly (Glu,Ala,Tyr) as substrate after 2 hrs by luminescence assay.

Data set [4] addresses Tyrosine-protein kinase JAK1 (Homo sapiens, UniProt P23458). Briefly: Inhibition of recombinant JAK1 using Poly (Glu,Ala,Tyr) as substrate after 2 hrs by luminescence assay. In short, it runs like this:
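Luciferase-coupled ATP-depletion luminescence assay in 50 mM Hepes pH 7.5 with MgCl₂, MnCl₂, BGP, DTT and orthovanadate, 2 h at room temperature. Conditions per target: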

Data set [5] concerns the target Tyrosine-protein kinase JAK2 (Homo sapiens, UniProt O60674). Briefly: Inhibition of recombinant JAK2 using Poly (Glu,Ala,Tyr) as substrate after 2 hrs by luminescence assay.
Data set [6] addresses Cyclin-dependent kinase 2/cyclin A (Homo sapiens, UniProt P24941). Briefly: Inhibition of recombinant CDK2/Cyclin A using RbinG as substrate after 2 hrs by luminescence assay. Type of data set: protein-complex assay.
A further data set has as its target Cytochrome P450 2D6 (Homo sapiens, UniProt P10635).
The target of a further data set is Cytochrome P450 3A4 (Homo sapiens, UniProt P08684).
Data set [7] in a line: in vitro. To be noted: mouse, liver microsomes. A general note: Liver microsomes are a subcellular fraction often used to study metabolism.
The nature of data set [8]: in vitro. The conditions noted are these: human, liver microsomes.
Data set [9] in a line: in vitro. The conditions noted are these: PAMPA. In general terms: The PAMPA barrier holds no transporters, so it reflects passive diffusion.
The nature of the next data set: physchem. The conditions noted are these: phosphate buffer saline, pH 7.
For data set [10], the target named is T2, Receptor-type tyrosine-protein kinase FLT3 (Homo sapiens, UniProt P36888).
T2 sequence (P36888 whole entry): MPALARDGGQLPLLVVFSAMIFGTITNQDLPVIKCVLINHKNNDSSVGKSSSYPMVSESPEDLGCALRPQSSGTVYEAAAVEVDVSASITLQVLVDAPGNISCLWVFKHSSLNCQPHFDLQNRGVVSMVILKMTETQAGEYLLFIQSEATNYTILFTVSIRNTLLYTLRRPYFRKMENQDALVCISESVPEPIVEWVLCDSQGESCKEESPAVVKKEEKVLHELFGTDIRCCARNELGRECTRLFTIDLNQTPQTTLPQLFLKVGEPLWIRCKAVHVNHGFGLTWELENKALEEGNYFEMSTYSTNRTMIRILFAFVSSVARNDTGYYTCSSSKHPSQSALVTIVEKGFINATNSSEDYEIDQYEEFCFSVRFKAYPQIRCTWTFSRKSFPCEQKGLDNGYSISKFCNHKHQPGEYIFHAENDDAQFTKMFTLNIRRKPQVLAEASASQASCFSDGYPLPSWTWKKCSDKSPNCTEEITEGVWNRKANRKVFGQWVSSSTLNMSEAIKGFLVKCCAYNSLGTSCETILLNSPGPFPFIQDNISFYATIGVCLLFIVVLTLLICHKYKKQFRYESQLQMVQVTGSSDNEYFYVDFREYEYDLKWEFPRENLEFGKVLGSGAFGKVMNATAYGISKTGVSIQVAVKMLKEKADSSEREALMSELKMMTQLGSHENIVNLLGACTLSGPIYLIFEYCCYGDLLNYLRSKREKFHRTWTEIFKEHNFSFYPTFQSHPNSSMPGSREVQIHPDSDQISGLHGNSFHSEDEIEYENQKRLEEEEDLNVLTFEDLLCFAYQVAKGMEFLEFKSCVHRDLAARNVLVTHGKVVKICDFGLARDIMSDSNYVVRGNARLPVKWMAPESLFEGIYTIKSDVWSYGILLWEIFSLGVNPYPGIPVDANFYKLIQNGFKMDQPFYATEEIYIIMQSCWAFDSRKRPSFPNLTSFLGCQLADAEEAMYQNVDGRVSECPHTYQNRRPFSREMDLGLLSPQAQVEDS
Briefly: Inhibition of recombinant FLT3 using Poly (Glu,Tyr) as substrate after 2 hrs by luminescence assay.

Sequence of Cytochrome P450 2D6 (P10635 whole entry): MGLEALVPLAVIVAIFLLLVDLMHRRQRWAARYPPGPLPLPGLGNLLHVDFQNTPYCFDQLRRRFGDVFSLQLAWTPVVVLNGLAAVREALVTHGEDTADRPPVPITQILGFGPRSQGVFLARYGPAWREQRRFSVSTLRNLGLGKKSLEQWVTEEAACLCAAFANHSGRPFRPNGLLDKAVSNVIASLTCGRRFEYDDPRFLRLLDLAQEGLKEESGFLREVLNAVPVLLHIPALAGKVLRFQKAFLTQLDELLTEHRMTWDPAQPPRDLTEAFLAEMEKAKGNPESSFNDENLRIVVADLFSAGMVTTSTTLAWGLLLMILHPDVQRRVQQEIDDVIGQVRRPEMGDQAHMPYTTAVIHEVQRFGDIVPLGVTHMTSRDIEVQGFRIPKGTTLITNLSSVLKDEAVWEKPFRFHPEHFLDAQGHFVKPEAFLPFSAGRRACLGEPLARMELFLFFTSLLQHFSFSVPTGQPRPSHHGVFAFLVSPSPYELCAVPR
Sequence of Cytochrome P450 3A4 (P08684 whole entry): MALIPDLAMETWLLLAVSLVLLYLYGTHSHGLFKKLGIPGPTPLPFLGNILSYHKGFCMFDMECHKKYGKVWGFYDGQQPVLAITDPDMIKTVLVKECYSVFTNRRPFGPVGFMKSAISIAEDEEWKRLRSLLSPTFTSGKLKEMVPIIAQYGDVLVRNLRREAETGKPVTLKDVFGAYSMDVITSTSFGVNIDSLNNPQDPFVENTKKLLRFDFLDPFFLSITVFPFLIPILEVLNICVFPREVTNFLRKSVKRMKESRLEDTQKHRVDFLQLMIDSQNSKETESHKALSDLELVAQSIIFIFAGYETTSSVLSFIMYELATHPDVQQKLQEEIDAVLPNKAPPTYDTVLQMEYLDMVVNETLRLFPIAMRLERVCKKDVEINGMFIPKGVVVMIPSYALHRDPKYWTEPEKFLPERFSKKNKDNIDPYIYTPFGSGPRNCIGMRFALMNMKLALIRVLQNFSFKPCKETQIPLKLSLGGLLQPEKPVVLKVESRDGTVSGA
Sequence of Non-receptor tyrosine-protein kinase TYK2 (P29597 whole entry): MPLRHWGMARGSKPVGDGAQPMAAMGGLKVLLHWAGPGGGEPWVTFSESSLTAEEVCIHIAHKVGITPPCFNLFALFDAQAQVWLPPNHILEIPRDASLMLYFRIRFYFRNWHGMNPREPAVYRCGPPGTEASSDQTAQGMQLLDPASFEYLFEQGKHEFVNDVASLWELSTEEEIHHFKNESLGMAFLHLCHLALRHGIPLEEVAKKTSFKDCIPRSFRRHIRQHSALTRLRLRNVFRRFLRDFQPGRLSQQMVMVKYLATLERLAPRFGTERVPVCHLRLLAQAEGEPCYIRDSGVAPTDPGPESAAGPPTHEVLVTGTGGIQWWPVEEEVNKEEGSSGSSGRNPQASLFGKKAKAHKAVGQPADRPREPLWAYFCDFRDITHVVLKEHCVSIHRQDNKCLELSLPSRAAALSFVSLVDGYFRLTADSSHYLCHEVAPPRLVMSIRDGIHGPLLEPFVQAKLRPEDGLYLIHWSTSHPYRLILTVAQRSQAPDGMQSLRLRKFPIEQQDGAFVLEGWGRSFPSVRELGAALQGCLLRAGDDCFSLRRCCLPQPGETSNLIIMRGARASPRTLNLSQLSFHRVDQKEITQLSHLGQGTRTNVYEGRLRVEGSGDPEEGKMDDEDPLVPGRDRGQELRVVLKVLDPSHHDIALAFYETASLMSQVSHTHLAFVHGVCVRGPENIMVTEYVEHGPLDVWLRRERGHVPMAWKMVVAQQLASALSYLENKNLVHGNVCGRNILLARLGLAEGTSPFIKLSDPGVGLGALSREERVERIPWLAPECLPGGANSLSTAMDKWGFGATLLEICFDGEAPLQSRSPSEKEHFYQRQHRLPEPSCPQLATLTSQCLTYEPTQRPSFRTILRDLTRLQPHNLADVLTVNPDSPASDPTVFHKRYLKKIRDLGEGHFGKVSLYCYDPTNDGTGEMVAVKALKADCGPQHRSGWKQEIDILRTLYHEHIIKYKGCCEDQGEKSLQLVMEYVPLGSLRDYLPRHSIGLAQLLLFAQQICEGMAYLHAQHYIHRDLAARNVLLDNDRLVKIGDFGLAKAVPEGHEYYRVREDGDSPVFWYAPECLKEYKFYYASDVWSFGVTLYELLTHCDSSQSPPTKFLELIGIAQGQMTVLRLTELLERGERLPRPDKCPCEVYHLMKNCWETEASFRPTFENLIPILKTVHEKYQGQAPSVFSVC
Sequence of Tyrosine-protein kinase JAK1 (P23458 whole entry): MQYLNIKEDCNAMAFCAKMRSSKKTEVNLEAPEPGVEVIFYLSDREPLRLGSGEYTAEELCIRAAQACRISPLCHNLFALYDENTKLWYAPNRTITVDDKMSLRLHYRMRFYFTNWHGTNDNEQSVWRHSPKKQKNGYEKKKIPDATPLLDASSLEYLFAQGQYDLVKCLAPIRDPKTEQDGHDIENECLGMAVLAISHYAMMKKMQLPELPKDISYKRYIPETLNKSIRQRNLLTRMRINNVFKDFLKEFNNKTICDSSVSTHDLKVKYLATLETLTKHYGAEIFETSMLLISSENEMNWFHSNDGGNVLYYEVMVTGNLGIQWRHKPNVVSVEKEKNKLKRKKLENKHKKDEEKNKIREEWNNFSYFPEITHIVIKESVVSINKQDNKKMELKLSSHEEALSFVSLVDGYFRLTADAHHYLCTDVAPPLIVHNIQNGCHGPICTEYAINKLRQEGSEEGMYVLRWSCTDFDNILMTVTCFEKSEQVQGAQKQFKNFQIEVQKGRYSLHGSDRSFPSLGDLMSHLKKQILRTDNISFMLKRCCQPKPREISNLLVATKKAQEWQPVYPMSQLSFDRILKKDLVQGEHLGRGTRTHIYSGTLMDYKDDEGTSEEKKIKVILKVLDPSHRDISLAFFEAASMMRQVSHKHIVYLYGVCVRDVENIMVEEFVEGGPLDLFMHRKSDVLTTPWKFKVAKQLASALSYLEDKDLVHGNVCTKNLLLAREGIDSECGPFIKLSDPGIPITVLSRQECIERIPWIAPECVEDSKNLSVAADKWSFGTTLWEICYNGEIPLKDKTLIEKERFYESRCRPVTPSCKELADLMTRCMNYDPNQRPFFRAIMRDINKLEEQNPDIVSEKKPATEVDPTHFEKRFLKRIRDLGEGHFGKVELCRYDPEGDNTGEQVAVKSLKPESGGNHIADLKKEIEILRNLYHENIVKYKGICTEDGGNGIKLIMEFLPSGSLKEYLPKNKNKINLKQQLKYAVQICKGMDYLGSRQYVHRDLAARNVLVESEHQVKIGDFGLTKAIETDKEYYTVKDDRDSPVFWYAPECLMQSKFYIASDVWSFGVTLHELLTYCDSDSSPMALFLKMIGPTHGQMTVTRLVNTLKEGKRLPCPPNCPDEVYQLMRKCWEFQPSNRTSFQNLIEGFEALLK
Sequence of Tyrosine-protein kinase JAK2 (O60674 whole entry): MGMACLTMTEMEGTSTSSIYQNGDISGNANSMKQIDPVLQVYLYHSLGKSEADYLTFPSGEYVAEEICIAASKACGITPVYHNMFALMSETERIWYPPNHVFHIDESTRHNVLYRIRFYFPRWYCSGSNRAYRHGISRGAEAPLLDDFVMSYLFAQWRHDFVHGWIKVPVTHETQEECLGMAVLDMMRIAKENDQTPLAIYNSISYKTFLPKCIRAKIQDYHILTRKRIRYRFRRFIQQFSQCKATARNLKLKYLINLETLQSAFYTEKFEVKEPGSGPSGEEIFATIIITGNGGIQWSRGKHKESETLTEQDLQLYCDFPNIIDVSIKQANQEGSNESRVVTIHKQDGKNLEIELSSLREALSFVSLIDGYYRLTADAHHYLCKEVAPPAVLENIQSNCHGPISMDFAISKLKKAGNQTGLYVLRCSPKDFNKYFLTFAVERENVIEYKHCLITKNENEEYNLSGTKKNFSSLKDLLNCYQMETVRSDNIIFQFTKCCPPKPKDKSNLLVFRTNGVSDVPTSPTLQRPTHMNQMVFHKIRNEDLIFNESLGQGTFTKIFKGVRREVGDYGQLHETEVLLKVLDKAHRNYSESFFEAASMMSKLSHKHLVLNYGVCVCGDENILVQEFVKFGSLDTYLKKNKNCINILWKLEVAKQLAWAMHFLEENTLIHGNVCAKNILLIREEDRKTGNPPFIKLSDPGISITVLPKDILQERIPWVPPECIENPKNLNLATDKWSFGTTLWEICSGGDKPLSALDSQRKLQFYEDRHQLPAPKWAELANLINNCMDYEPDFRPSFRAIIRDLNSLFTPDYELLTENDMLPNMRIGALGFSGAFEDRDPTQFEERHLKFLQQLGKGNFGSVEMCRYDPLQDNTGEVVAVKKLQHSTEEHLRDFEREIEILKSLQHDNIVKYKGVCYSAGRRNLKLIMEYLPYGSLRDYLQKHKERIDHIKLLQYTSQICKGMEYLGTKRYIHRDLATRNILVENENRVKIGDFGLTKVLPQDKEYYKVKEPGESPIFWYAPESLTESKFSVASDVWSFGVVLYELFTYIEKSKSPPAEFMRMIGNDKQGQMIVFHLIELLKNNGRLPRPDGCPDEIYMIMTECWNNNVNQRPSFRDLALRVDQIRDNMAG

What is called GI50 is the concentration giving 50% growth inhibition. The term IC50 denotes the concentration that gives 50% inhibition. Usually half-life stands for how long it takes for the measured level to halve. High values mean slow decline, low ones rapid decline. A word on the Papp: it is the rate of passage across a membrane or cell layer, normalised by area and donor concentration. A low value points to slow passage. As a reminder, the solubility is the concentration that dissolves in the medium under given conditions. A higher solubility goes with a readily soluble substance. For `CCN(CC)CCOc1ccc2cc1COCC=CCOCc1cccc(c1)-c1ccnc(n1)N2` (mixture of isomers), the figures for the concentration for 50% growth inhibition (GI50) (with MV4-11; in data set [1]) were 37 nM and 150 nM, respectively. In addition, the 50% inhibitory concentration (IC50) in data set [2] is 79 nM; in data set [3] it was 620 nM; in data set [4], 3500 nM; in [5], 24 nM; in data set [6], 4700 nM; on Cytochrome P450 2D6 it was more than 10000 nM. Moreover, the IC50 against Cytochrome P450 3A4 stood at 2800 nM; in data set [10] it was 29 nM. In addition, the half-life at 5 µM in “in vitro [7]” stood at 16 min; in the data set “in vitro [8]” it was 44 min. The molecule also had a Papp at 5 h, 1 µM in the data set “in vitro [9]” of 15.8 ×10⁻⁶ cm/s. In the data set “physchem”, this molecule returned a solubility of 147 µg/mL.

Source of the values: ChEMBL document CHEMBL2176955, “Discovery of the macrocycle 11-(2-pyrrolidin-1-yl-ethoxy)-14,19-dioxa-5,7,26-triaza-tetracyclo[19.3.1.1(2,6).1(8,12)]heptacosa-1(25),2(26),3,5,8,10,12(27),16,21,23-decaene (SB1518), a potent Janus kinase 2/fms-like tyrosine kinase-3 (JAK2/FLT3) inhibitor for the treatment of myelofibrosis and …” (J Med Chem, 2011).
